Measured values reported in paper PMC3880594 (Journal of medicinal chemistry, 2013).

How the values were obtained:
[1] = tested on: MCF-7/ADR cells (adriamycin-resistant MCF-7 clone); assay: Growth inhibition of drug-resistant breast cancer cells; type: cell-based, human; conditions: concentrations from 1 μM to 10 μM, 48 h
[2] = tested on: Bcl-2, Bax, NF-κB (p65), PARP, caspase-3 in MDA-MB-231 cells; assay: Western blot of apoptosis related proteins; type: cell-based, human; conditions: 48 h; 10 and 19 at 2.5-10 μM, 1 at 10-30 μM
In short: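 MDA-MB-231 cells exposed to test compound or DMSO for 48 h, then lysed; protein measured by Bradford against BSA. 30 μg per lane resolved by SDS-PAGE and blotted to PVDF, blocked in 5% non-fat milk. Primary antibodies overnight: Bcl-2 1:200, Bax 1:1000, PARP 1:10000, NF-κB 1:2000, caspase-3 1:1000, β-actin 1:20000. Secondary antibody applied, then ECL detection.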

[3] = tested on: MDA-MB-231, a TNBC cell line; conditions: same dose range effective for MCF-7 cells; ref 9a; cited from earlier work
MDA-MB-231 cells [4] = assay: Colony formation assay; type: cell-based, human; conditions: 0.625-10 μM, two weeks
In short: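 MDA-MB-231 cells seeded at 800 cells/well in regular medium; after 24 h, test compound (0.625, 1.25, 2.5, 5 or 10 μM) or DMSO vehicle added. Drug-containing medium renewed every 72 h for two weeks. Wells stained with 0.01% crystal violet for 10 min, PBS-washed and dried, then whole-well density quantified digitally. Triplicate; one-way ANOVA, SD shown.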

MDA-MB-231 cells [5] = assay: Cell apoptosis assay; type: cell-based, human; conditions: MDA-MB-231 cells, 1.0, 5.0, 10 μM, 24 h
[6] = tested on: MCF-7 (ER-positive) breast cancer cells; assay: MTT antiproliferation assay, MCF-7; type: cell-based, human; conditions: MCF-7 and MDA-MB-231 cells
In short: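 Human breast cancer lines MCF-7 (ER-positive) and MDA-MB-231 (triple-negative) were used, with oridonin tested alongside. MTT antiproliferation read-out: after the MTT step, solution replaced by DMSO, OD at 550 nm after 10 min. Each concentration in quadruplicate wells. IC50 by curve fitting. Mean ± SE of three independent experiments.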

[7] = tested on: HMEC (human normal mammary epithelial cells); assay: Growth inhibition of normal human mammary epithelial cells; type: cell-based; conditions: 10 μM, 24 h; p < 0.05
[8] = tested on: MDA-MB-231 xenograft tumors; assay: MDA-MB-231 xenograft tumor model; type: in vivo; conditions: 5 mg/kg i.p., nude mice

Row | SMILES | growth inhibitory activity on MCF-7/ADR cells [1] | Bax protein level [2] | Bcl-2 protein level [2] | NF-κB (p65) protein expression [2] | PARP cleavage (116 kDa to 25 kDa) [2] | caspase-3 activation [2] | growth of MDA-MB-231 [3] | inhibition of colony formation (MDA-MB-231 cells [4]) | induction of apoptosis (MDA-MB-231 cells [5]) | antiproliferative activities (in words) [6] | toxicity to HMEC compared with oridonin [7] | tolerability / body weight [8]
1 | C=C1C(=O)[C@]23[C@H](O)[C@H]1CC[C@H]2[C@@]12CO[C@]3(O)[C@@H](O)[C@@H]1C(C)(C)CC[C@@H]2O [Compound 1, Oridonin, reference compound] | no growth inhibitory activity | up-regulation | down-regulation | down-regulation | up-regulation of Bax and cleaved PARP | did not activate caspase-3 cleavage | failed to reduce the growth | – | – | – | – | –
2 | C=C1C(=O)[C@@]23[C@@H]4OC(C)(C)O[C@]25OC[C@]2(C(=O)C(C=O)=CC(C)(C)[C@H]2[C@@H]5O)[C@@H]3CC[C@@H]14 [Compound 10, (3S,3aR,3a^1R,6aR,7S,7aR,11aS,11bS)-7-hydroxy-5,5,8,8-tetramethyl-15-methylene-11,14-dioxo-2,3,3a,7,7a,8,11,11b-octahydro-1H-6a,11a-(epoxymethano)-3,3a^1-ethanophenanthro[1,10-de][1,3]dioxine-10-carbaldehyde] | – | up-regulation | down-regulation | significant decrease | triggered PARP cleavage | activated caspase-3 in a dose-dependent manner | – | inhibit the colony formation | significant effects to induce apoptosis of MDA-MB-231 cells in a dose-dependent manner | – | – | –
3 | C=C1C(=O)[C@@]23C(=O)[C@@H](O)[C@@H]4C(C)(C)[C@@H]5OC[C@]4(C(=O)/C5=C/OC)[C@@H]2CC[C@@H]1[C@H]3O [Compound 13, (3S,4aR,5S,6aR,9S,11aS,11bS,14R,E)-5,14-dihydroxy-2-(methoxymethylene)-4,4-dimethyl-8-methyleneoctahydro-1H-3,11b-(epoxymethano)-6a,9-methanocyclohepta[a]naphthalene-1,6,7(2H,8H)-trione] | – | – | – | – | – | – | – | – | – | no obvious antiproliferative activities | – | –
4 | C=C1C(=O)[C@@]23C(=O)[C@@H](O)[C@@H]4C(C)(C)[C@@H]5OC[C@]4(C(=O)/C5=C\O)[C@@H]2CC[C@@H]1[C@H]3O [Compound 14, (3S,4aR,5S,6aR,9S,11aS,11bS,14R,Z)-5,14-dihydroxy-2-(hydroxymethylene)-4,4-dimethyl-8-methyleneoctahydro-1H-3,11b-(epoxymethano)-6a,9-methanocyclohepta[a]naphthalene-1,6,7(2H,8H)-trione] | – | – | – | – | – | – | – | – | – | no obvious antiproliferative activities | – | –
5 | C=C1C(=O)[C@@]23[C@@H]4OC(C)(C)O[C@]25OC[C@]2(C=CC(=O)C(C)(C)[C@H]2[C@@H]5O)[C@@H]3CC[C@@H]14 [Compound 19, (3S,3aR,3a^1R,6aR,7S,7aS,11aR,11bS)-7-hydroxy-5,5,8,8-tetramethyl-15-methylene-3,3a,7,7a,8,11b-hexahydro-1H-6a,11a-(epoxymethano)-3,3a^1-ethanophenanthro[1,10-de][1,3]dioxine-9,14(2H)-dione] | – | up-regulation | down-regulation | significant decrease | triggered PARP cleavage | activated caspase-3 in a dose-dependent manner | – | significantly blocked the colony formation of MDA-MB-231 cells at a submicromolar concentration | significant effects to induce apoptosis of MDA-MB-231 cells in a dose-dependent manner | – | lower toxicity at 10 μM than oridonin | no significant loss of body weight
